Assay [1] addresses EcIMPDH/D243G (Escherichia coli, UniProt P0ADG7, D243G). Put plainly: biochemical. The class given is biochemical.
Assay [2] concerns the target AbIMPDH (Acinetobacter baumannii, UniProt D0CF46). Put plainly: biochemical. Format: biochemical.
The target in assay [3] is EcIMPDH/WT (Escherichia coli, UniProt P0ADG7). Description: biochemical. Format: biochemical.
Assay [4] relates to E. coli strains containing WT and mutant IMPDH. Put plainly: Growth of engineered E. coli strains with WT or mutant IMPDH. The class given is cell-based, Escherichia coli. A digest of the protocol:
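E. coli strains carrying WT or mutant IMPDH (guaB) were precultured overnight to saturation in M9 + 1 mM IPTG + 2 g/L glucose. They were diluted 100-fold into M9 salts with 300 mg/L thiamine, 1 mM IPTG and the carbon source; for coumarate, 1 g/L with or without 5 mg/L guanosine (~18 μM). Triplicate cultures were read at OD600 in a plate reader, growth rates were curve-fitted, and standard deviation was taken over three biological replicates.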

The source of these data is PMC6904512 (Molecular microbiology, 2019).

Structures are written as SMILES.

EcIMPDH/WT, sequence (P0ADG7 whole entry): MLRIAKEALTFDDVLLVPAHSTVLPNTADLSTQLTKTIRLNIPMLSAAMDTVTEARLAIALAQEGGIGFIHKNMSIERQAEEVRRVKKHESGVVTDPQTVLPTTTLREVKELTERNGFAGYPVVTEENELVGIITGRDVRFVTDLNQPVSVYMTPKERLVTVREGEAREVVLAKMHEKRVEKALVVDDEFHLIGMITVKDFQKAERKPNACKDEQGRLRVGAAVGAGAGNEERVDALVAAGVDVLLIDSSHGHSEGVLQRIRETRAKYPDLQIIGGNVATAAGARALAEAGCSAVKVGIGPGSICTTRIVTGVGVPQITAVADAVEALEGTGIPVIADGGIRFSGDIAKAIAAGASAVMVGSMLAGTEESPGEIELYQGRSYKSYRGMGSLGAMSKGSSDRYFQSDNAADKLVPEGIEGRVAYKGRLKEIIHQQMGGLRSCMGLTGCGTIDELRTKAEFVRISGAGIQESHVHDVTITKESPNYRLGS
EcIMPDH/D243G, sequence (P0ADG7 whole entry D243G): as the sequence (P0ADG7 whole entry) above, with D243G counted along it

Consider `O=Cc1ccc(O)cc1` [4-hydroxybenzaldehyde], for which the “Inhibition mechanism with respect to IMP” value in assay [1] (D243G EcIMPDH) and in assay [3] (wild type EcIMPDH) was “uncompetitive inhibitor” in each case. In addition, the “Inhibition mechanism with respect to NAD+” value in assay [1] (D243G EcIMPDH) and in assay [3] (wild type EcIMPDH) was “noncompetitive (mixed) inhibitor” throughout. For the same compound, the Ki in assay [1] (Ki,app(4HB), EcIMPDH/D243G, 20 nM enzyme, 12 μM IMP, 500 μM NAD+, pH 7.0) was found to be 1250 ± 50 µM; in assay [2], 720 ± 30 µM; in assay [3] (Ki,app(4HB), EcIMPDH/WT, 20 nM enzyme, 12 μM IMP, 500 μM NAD+, pH 7.0), 320 ± 30 µM.

`NC(=O)c1ccc[n+]([C@@H]2O[C@H](COP(=O)([O-])OP(=O)(O)OC[C@H]3O[C@@H](n4cnc5c(N)ncnc54)[C@H](O)[C@@H]3O)[C@@H](O)[C@H]2O)c1` [NAD]: the “Kii(NAD)” value in assay [1] (EcIMPDH/D243G, substrate inhibition by NAD, fixed 1.2 mM IMP) was 3500 ± 690 µM; in assay [2] (AbIMPDH, substrate inhibition by NAD, fixed 1.2 mM IMP) it was 10600 ± 1100 µM; in assay [3] (EcIMPDH/WT, substrate inhibition by NAD, fixed 1.2 mM IMP) it was 4300 ± 530 µM. The Km in assay [1] (read-out: Km(NAD), EcIMPDH/D243G, fixed 1.2 mM IMP, 50 nM enzyme) turned out to be 210 ± 40 µM; in assay [2] (read-out: Km(NAD), AbIMPDH, fixed 1.2 mM IMP, 50 nM enzyme), 208 ± 17 µM; in assay [3] (read-out: Km(NAD), EcIMPDH/WT, fixed 1.2 mM IMP, 50 nM enzyme) it was 210 ± 20 µM.

With `Nc1nc2c(ncn2[C@@H]2O[C@H](CO)[C@@H](O)[C@H]2O)c(=O)[nH]1` [guanosine], the “Effect of added guanosine on inhibition by 4-hydroxybenzaldehyde” value in assay [4] (strain JME129 (wild-type guaB), growth with glucose (Figure S6)) was “relieved inhibition”. Besides, the “Effect of added guanosine on growth with coumarate” value in assay [4] (strain with wild-type IMPDH, 1 g/L coumarate, 5 mg/L guanosine) was “increased growth with coumarate”.

For orientation: Km means the concentration of substrate that gives half-maximal velocity.
